According to ChEMBL document CHEMBL4190353, “Synthesis, structure-activity relationships and preliminary mechanism of action of novel water-soluble 4-quinolone-3-carboxamides as antiproliferative agents” (Eur J Med Chem, 2017):
The source made the active and inactive calls. No cut-off for these calls is given here.

What was measured:
[1] = Solubility in water; assay type: physicochemical
[2] = test system: HCT-116; experiment: Cytotoxicity in human HCT116 cells assessed as reduction in cell viability pre-treated with 7.5 mM L-NAC followed by 16 to 32 uM compound addition and further incubated for 24 hrs by CCK8 assay; assay type: functional, cell-based
How it was run: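 HCT116 cells were pretreated with H2O, 7.5 mM L-NAC or 7.5 mM GSH, then exposed to 4, 16 or 32 µM for 24 h. Viability was read by CCK-8, with 1 h reagent incubation at 37 °C and absorbance at 450 nm. n=3.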

[3] = test system: HepG2; experiment: Cytotoxicity against human HepG2 cells assessed as reduction in cell viability incubated for 24 hrs by MTT assay; assay type: functional, cell-based; conditions: HepG2, 24 h
How it was run: (§1)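 Cells were kept in McCoy's 5A with 10% fetal bovine serum, streptomycin and 100 units·mL⁻¹ penicillin at 37 °C under 5% CO₂/95% air. Viability was read by MTT optical density. IC50 is the concentration that lowers optical density by 50% relative to untreated cells. Values are means with SD of at least three independent determinations.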

[4] = test system: HCT-116; experiment: Cytotoxicity against human HCT116 cells assessed as reduction in cell viability incubated for 24 hrs by MTT assay; assay type: functional, cell-based; conditions: HCT-116, 24 h; how it was run: as §1
[5] = test system: HEp-2; experiment: Cytotoxicity against human Hep2 cells assessed as reduction in cell viability incubated for 24 hrs by MTT assay; assay type: functional, cell-based; conditions: HEp-2, 24 h; how it was run: as §1
[6] = test system: HCT-116; experiment: Cytotoxicity against Bax-/- human HCT116 cells assessed as reduction in cell viability incubated for 24 hrs by CCK8 assay; assay type: functional, cell-based
How it was run: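 Cells were seeded at 3×10^4 per well, grown 24 h, then exposed to increasing concentrations for 24 h. CCK-8 reagent was added for 1 h at 37 °C and absorbance was read at 450 nm. Cells were kept in McCoy's 5A with 10% FBS, and n=3.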

[7] = test system: HCT-116; experiment: Inhibition of colony formation of human HCT116 cells incubated for 24 hrs by crystal violet staining based photography; assay type: functional, cell-based
How it was run: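 Cells (HCT116, RKO, HCT116 p53-/-, HCT116 Bax-/-) seeded at 300 per well in 12-well plates for 48 h, then treated 24 h. Drug medium replaced with fresh medium; about 10 days later colonies stained 15 min with crystal violet, photographed and counted. Run in triplicate.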

[8] = test system: HCT-116; experiment: Induction of apoptosis in human HCT116 cells assessed as increase in cleaved PARP level pre-treated with 7.5 mM L-NAC for 6 hrs followed by 4 to 8 uM compound addition and further incubated for 24 hrs by Western blot method; assay type: functional, cell-based
How it was run: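 HCT116 cells were pretreated with H2O or 7.5 mM L-NAC for 6 h, then exposed to 0, 4 or 8 µM for 24 h. Lysates were made in SDS buffer and run on 10% SDS-PAGE. Blots were probed for cleaved PARP (1:1000) with GAPDH (1:5000) as control, and detected by ECL.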

[9] = test system: RKO; experiment: Cytotoxicity against human RKO cells assessed as reduction in cell viability incubated for 24 hrs by MTT assay; assay type: functional, cell-based; how it was run: as §1
[10] = test system: HCT-116; experiment: Induction of apoptosis in human HCT116 cells assessed as viable cells level pre-incubated with 20 uM pan-caspase inhibitor Z-VAD-FMK for 5 hrs followed by compound addition and further incubated for 48 hrs by Annexin V-FITC/PI staining based cytometry (reference value: 98.7%); assay type: functional
[11] = test system: HCT-116; experiment: Induction of apoptosis in human HCT116 cells assessed as viable cells level incubated for 48 hrs by Annexin V-FITC/PI staining based cytometry (reference value: 98.7%); assay type: functional
[12] = test system: HCT-116; experiment: Induction of apoptosis in human HCT116 cells assessed as increase in cleaved PARP level pre-incubated with 20 uM pan-caspase inhibitor Z-VAD-FMK for 5 hrs followed by compound addition and further incubated for 48 hrs by Western blot method; assay type: functional, cell-based
How it was run: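 Cells were pretreated for 5 h with DMSO or 20 µM Z-VAD-FMK before compound exposure. Lysates were made in SDS buffer and quantified by BCA. Proteins were run on 10% SDS-PAGE, transferred to PVDF, and probed with cleaved PARP (1:1000) and GAPDH (1:5000) loading control, with ECL detection.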

CCN(CC)CCCNC(=O)c1cn(CCCc2ccccc2)c2cc(Cl)ccc2c1=O.Cl
solubility [1]: > 10000 µg/mL | Activity [2]: inactive | IC50 [3]: 3.94 µM | IC50 [4]: 5.79 µM | IC50 [5]: 3.53 µM | Activity [6]: Dose-dependent effect | inhibition [7]: Dose-dependent effect | Activity [8]: inactive | IC50 [9]: 4.87 µM | Activity [10]: 80.4% | Activity [11]: 62.5% | Activity [12]: inactive
